PubChem BioAssay AID588724 (Johns Hopkins Ion Channel Center, 2011)
Where “and” joins values, the source holds several entries; their conditions need not be identical. Equal entries are not always repeated. Calls of active or inactive are those of the source.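 Rule for the calls: active = blocks the KCNK9 potassium channel at some tested dose and a concentration-response curve can be fitted; inactive = no blocking at any dose, or no curve could be fitted.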

target: Potassium channel subfamily K member 9 (Homo sapiens) (UniProt Q9NPC2); assay: blockers of TASK3 potassium channel KCNK9 – cell-based, round III, SAR follow-up (AID 588724); settings: HEK293-KCNK9, FluxOR thallium flux fluorescence
Sequence (Q9NPC2 whole entry, looked up): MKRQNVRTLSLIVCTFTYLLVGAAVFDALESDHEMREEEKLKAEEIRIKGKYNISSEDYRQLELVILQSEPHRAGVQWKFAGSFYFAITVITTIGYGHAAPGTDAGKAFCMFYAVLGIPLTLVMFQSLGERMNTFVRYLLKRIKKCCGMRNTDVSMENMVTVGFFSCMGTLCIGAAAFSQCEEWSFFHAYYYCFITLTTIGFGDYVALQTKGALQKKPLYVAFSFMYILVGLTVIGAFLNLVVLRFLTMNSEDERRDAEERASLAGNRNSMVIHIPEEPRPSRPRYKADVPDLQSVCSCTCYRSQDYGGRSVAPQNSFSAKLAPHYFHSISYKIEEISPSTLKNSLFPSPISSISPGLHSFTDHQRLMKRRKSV
Summary of the method: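 Repeats: replicate concentration-response data per compound. Assay system: HEK293 cell line stably expressing human KCNK9 channel. Signal: FluxOR thallium-flux fluorescence, kinetic. Times: dye loading 90 min, compound 20 min, both room temperature, dark. Probe or stimulus: thallium/potassium stimulus, 5x stock of 25 mM K2SO4 plus 7 mM Tl2SO4.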

| IC50 | SMILES |
| --- | --- |
| 0.134 µM | CC(C1CC2CCC1C2)n1c(-c2cccc(F)c2)n[nH]c1=S (stereo not drawn) |
| 0.907 µM | CC(CCC1CCCC1)n1c(-c2ccco2)n[nH]c1=S (stereo not drawn) |
| 0.15 µM and 0.29 µM | CC(C1CC2CCC1C2)n1c(-c2ccco2)n[nH]c1=S (stereo not drawn) |
| 1.7 µM | CC(C1CC2CCC1C2)n1cnnc1-c1ccco1 (stereo not drawn) |
| 5.21 µM | CC(C1CC2CCC1C2)n1c(SCC(=O)c2ccccc2)nnc1-c1ccco1 (stereo not drawn) |
| 0.0651 µM | CC(C)Oc1ccccc1C(=O)Nc1cccc(NC(=O)c2ccccc2OC(F)(F)F)c1 |
| 7.77 µM | CC(C1CC2CCC1C2)n1c(SCC(=O)c2ccc(Cl)c(Cl)c2)nnc1-c1ccco1 (stereo not drawn) |
| 9.41 µM | C[C@@H](C1CCCCC1)n1c(-c2ccco2)n[nH]c1=S |
| 0.361 µM | CC(C1CC2CCC1C2)N(C)C(=O)c1ccco1 (stereo not drawn) |
| 3.58 µM | CC(C1CCCCC1)n1c(-c2ccco2)n[nH]c1=S (stereo not drawn) |
| 1.84 µM | COc1ccc(C(=O)CSc2nnc(-c3ccco3)n2C(C)C2CC3CCC2C3)cc1OC (stereo not drawn) |
| 2.24 µM | COc1ccc(CCSc2nnc(-c3ccco3)n2C(C)C2CC3CCC2C3)cc1OC (stereo not drawn) |
| 21.4 µM | CSc1nnc(-c2ccco2)n1C(C)C1CC2CCC1C2 (stereo not drawn) |
| 0.109 µM | CC(C1CC2CCC1C2)n1c(-c2ccccc2F)n[nH]c1=S (stereo not drawn) |
| 1.6 µM | CC(C1CC2CCC1C2)n1c(SCC(=O)c2ccc3c(c2)OCO3)nnc1-c1ccco1 (stereo not drawn) |
| 1.03 µM | COc1cc(OC)cc(-c2n[nH]c(=S)n2C(C)C2CC3CCC2C3)c1 (stereo not drawn) |
| 2.57 µM | COc1cccc(Cc2n[nH]c(=S)n2C(C)C2CC3CCC2C3)c1 (stereo not drawn) |
| 4.65 µM | COc1cccc(C(=O)CSc2nnc(-c3ccco3)n2C(C)C2CC3CCC2C3)c1 (stereo not drawn) |

| IC50 | SMILES |
| --- | --- |
| 0.236 µM | COc1ccccc1C(=O)Nc1cccc(NC(=O)c2cccc3ccccc23)c1 |
| 1.17 µM | CC(C1C2CCC1CC2)n1c(-c2ccco2)n[nH]c1=S (stereo not drawn) |
| 13.4 µM | CC(NC(=O)c1ccco1)C1CC2CCC1C2 (stereo not drawn) |
| 2.36 µM | COc1cccc(-c2n[nH]c(=S)n2C(C)C2CC3CCC2C3)c1OC (stereo not drawn) |
| 17.7 µM | CC(C1CC2CCC1C2)n1c(SCC#N)nnc1-c1cccs1 (stereo not drawn) |
| 2.27 µM | CC(C1CC2CCC1C2)n1c(-c2cccc(N(C)C)c2)n[nH]c1=S (stereo not drawn) |
| 1.39 µM | CC(C1CC2CCC1C2)n1c(-c2cccn2C)n[nH]c1=S (stereo not drawn) |
| 16.4 µM | CC(C1CC2CCC1C2)n1c(-c2ccco2)nnc1C(F)(F)F (stereo not drawn) |
| 0.11 µM | CC(C1CC2CCC1C2)n1c(-c2cccs2)n[nH]c1=S (stereo not drawn) |
| 18 µM | COc1cccc(-c2nnc(S(C)(=O)=O)n2C(C)C2CC3CCC2C3)c1 (stereo not drawn) |
| 2.37 µM | CC(C1CC2CCC1C2)n1c(-c2ccccn2)n[nH]c1=S (stereo not drawn) |
| 1.39 µM | CC(C1CC2CCC1C2)n1c(SCc2ccccc2)nnc1-c1ccco1 (stereo not drawn) |
| 0.292 µM | CC(CC1CC2CCC1C2)n1c(-c2ccco2)n[nH]c1=S (stereo not drawn) |
| 0.187 µM | C[C@H](C1CCCCC1)n1c(-c2ccco2)n[nH]c1=S |
| 0.732 µM | CC(C)c1ccccc1C(=O)Nc1cccc(NC(=O)c2ccccc2OC(F)(F)F)c1 |
| 9.14 µM | COc1ccc(C(=O)CSc2nnc(-c3ccco3)n2C(C)C2CC3CCC2C3)cc1 (stereo not drawn) |
| 8.46 µM | CC(C1CC2CCC1C2)n1c(SC(F)F)nnc1-c1ccco1 (stereo not drawn) |

same assay, conditions: HEK293-KCNK9, FluxOR thallium flux fluorescence; at 30 µM (top of the series)

| normalised flux ratio, lower = inhibition | SMILES |
| --- | --- |
| inactive | S=c1[nH]nc(-c2ccco2)n1CC1CC2CCC1C2 (stereo not drawn) |
| inactive | CC(C1CC2CCC1C2)n1c(-c2ccco2)n[nH]c1=O (stereo not drawn) |
| inactive | S=c1[nH]nc(-c2ccco2)n1C1CC2CCC1C2 (stereo not drawn) |
| inactive | CC(C1CC2CCC1C2)n1c(-c2ccncc2)n[nH]c1=S (stereo not drawn) |
| inactive | CC(C1CC2CCC1C2)n1c(-c2ccc(N(C)C)cc2)n[nH]c1=S (stereo not drawn) |
| inactive | CC(C1CC2CCC1C2)n1c(-c2cccnc2)n[nH]c1=S (stereo not drawn) |
| inactive | CC(c1cccc2ccccc12)n1c(-c2ccco2)n[nH]c1=S (stereo not drawn) |
| inactive | COc1ccccc1C(=O)Nc1cc(NC(=O)c2ccccc2C(C)C)ccc1F |
